The text below walks through data of ChEMBL document CHEMBL1157054, “Design, synthesis and biological evaluation of indane-2-arylhydrazinylmethylene-1,3-diones and indol-2-aryldiazenylmethylene-3-ones as beta-amyloid aggregation inhibitors” (Eur J Med Chem, 2010).

Each structure is given as a SMILES string. pIC50: −log10 of the molar value. Activity calls are given as the source filed them. The rule behind the calls is not given here.

As usually defined, the inhibition is the share of the control response that was lost under treatment. For orientation: pIC50 means the negative decadic logarithm of the IC50, by convention in mol/L.

One experiment can be described thus: Inhibition of amyloid beta (1 to 40) aggregation assessed as inhibition of protofibril formation after 3 days. The gist of the method: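 Aβ1-40 (30 µM) with compound at 50 µM in 0.217 M phosphate buffer pH 8.0, 10% ethanol, incubated at 37 °C up to 7 days; aliquots taken at time points, applied to carbon-coated grids, negatively stained with 2% uranyl acetate, imaged by TEM at 60 kV, 60,000-fold magnification; qualitative fibril/protofibril assessment.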
Take `CC(C)c1ccc(/N=N/C=C2Nc3ccccc3C2=O)cc1`: the inhibition entry is “Active”.

Another experiment in a line: Inhibition of amyloid beta (1 to 40) aggregation assessed as inhibition of fibril formation at 100 uM by thioflavin T fluorescent dye assay. The gist of the method: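 Aβ1-40 (HFIP-treated, lyophilized) at 30 µM in PBS (0.01 M, NaCl 0.1 M, pH 7.4) with 2% HFIP and 10% DMSO, test compound 100 µM; triplicate incubations, 2 h at 25 °C. Sample mixed with 25 µM ThT in 0.025 M phosphate pH 6.0; fluorescence ex 440/em 485 nm. Percent inhibition = 100 − [(Fi − Fb)/F0]×100, blank-corrected against free Aβ aggregation.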
As for `O=c1c(=NNc2ccc(Cl)cc2)c(=O)c2ccccc12`, the inhibition stood at 38%. For the compound `Cc1ccc(NNC=C2C(=O)c3ccccc3C2=O)cc1`, the inhibition was 44%. Same read-out and setting: the value for `O=C1CCC(=O)C1=CNNc1ccc(Cl)cc1` was 44%; that for `O=C1C(=C/N=N/c2ccc(Cl)c(Cl)c2)Nc2ccc(Br)cc21` was 23%; that for `O=C1C(=C/N=N/c2ccc(Cl)cc2)Nc2ccccc21` was 33%. On the same count and under the same terms, the value for `O=C1C(=CNNc2ccccc2)C(=O)c2ccccc21` was 49%; that for `O=C1C(=C/N=N/c2ccc(Cl)cc2)Nc2ccc(Br)cc21` was 20%.

The next experiment is described as follows: Inhibition of amyloid beta (1 to 40) aggregation assessed as inhibition of fibril formation by thioflavin T fluorescent dye assay. The gist of the method: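 ThT fluorimetric assay on HFIP-pretreated Aβ1-40, 30 µM in PBS pH 7.4 containing 2% HFIP and 10% DMSO, incubated 2 h at 25 °C. Fluorescence read after mixing with 25 µM ThT (phosphate pH 6.0), ex 440/em 485 nm, blank-corrected vs inhibitor-free aggregation. IC50 from 5-7 concentrations tested in triplicate, three independent experiments.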
Take `O=C1C(=CNNc2ccc(Cl)cc2)C(=O)c2ccccc21`: the negative logarithm of the IC50 (pIC50) is 4.64. With `O=C1C(=C/N=N/c2ccccc2Cl)Nc2ccccc21`, the pIC50 is 4.89. The same measure, in the same setting: the value for `O=C1C(=C/N=N/c2cccc(Cl)c2)Nc2ccc(Br)cc21` was 5.36. For `O=C1C(=C/N=N/c2cccc(Cl)c2)Nc2ccccc21`, the pIC50 is 5.60.

In the case of `O=C1C(=CNNc2ccccc2Cl)C(=O)c2ccccc21`, the pIC50 is 4.49. With `O=c1c(O)c(-c2ccc(O)c(O)c2)oc2cc(O)cc(O)c12` [QUERCETIN], the pIC50 is 6.10. The same measure, in the same setting: the result for `O=C1C(=C/N=N/c2ccccc2Cl)Nc2ccc(Br)cc21` reads 5.11; that for `O=C1C(=CNNc2cccc(Cl)c2)C(=O)c2ccccc21`, 4.74; that for `CC(C)c1ccc(/N=N/C=C2Nc3ccc(Br)cc3C2=O)cc1`, 4.64. The same measure, in the same setting: the value for `O=C1C(=C/N=N/c2ccccc2)Nc2ccccc21` was 5.06. Still for that read-out and setting: the result for `CC(C)c1ccc(NNC=C2C(=O)c3ccccc3C2=O)cc1` reads 4.74; that for `Cc1ccc(/N=N/C=C2Nc3ccccc3C2=O)cc1`, 5.44; that for `Cc1ccc(/N=N/C=C2Nc3ccc(Br)cc3C2=O)cc1`, 4.29. With `COc1ccc2[nH]cc(/C=N\Nc3ccc(Cl)cc3)c2c1`, the pIC50 is 4.64. Consider `O=C1C(=C/N=N/c2ccccc2)Nc2ccc(Br)cc21`, for which the pIC50 is 4.46. Still for that read-out and setting: the value for `CC(C)c1ccc(/N=N/C=C2Nc3ccccc3C2=O)cc1` was 5.85.
